Laboratory results published in the EternaBench riboswitch data.

Test system: MS2 coat protein
Assay: apparent Kd, MS2 coat protein; higher = weaker binding; RNA-MaP array; FMN 200 µM where present
In short: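 The apparent Kd is the median of filtered binding-curve fits, one per cluster, to green signal normalised to red-channel RNA signal and control-cluster median Fmax. The clusters were on Illumina sequencing chips, and stalled E. coli RNA polymerase had transcribed the designs on them. Titration used SNAP-549-labelled MS2 coat protein from 0.7 or 1.5 nM, doubling to 3 µM, without and then with constant ligand, in 100 mM Tris-HCl pH 7.5, 80 mM KCl, 4 mM MgCl2, BSA, DTT, yeast tRNA and Tween-20.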

[1] = designed as: ON switch for flavin mononucleotide, no ligand
[2] = ligand present: flavin mononucleotide, designed as: ON switch for flavin mononucleotide
[3] = designed as: OFF switch for flavin mononucleotide, no ligand
[4] = ligand present: flavin mononucleotide, designed as: OFF switch for flavin mononucleotide

| Sequence | apparent Kd [1] | apparent Kd [2] | apparent Kd [3] | apparent Kd [4] |
| --- | --- | --- | --- | --- |
| UGUCCUUGAGGCUCGGACGUGUCGCCAGAAGGCAAUUUCUGACAUGAGGAUCACCCAUGUCCAAUUGAGGAUAUGGCUGCGUUG | 0.0173 µM | 0.00556 µM | – | – |
| UGUCGGAGCAGAGGAUAUACAUGAGGAUCACCCAUGUAAAUGGAAGAAGACUGGAAACAGUCAAUGUAGAAGGCUGCUCCGACA | – | – | 0.125 µM | 0.694 µM |
| UGUCGGAGCAGAGGAUAUAUACAUGAGGAUCACCCAUGUAAAGAUCAAAGCUGGAAACAGCAAGUAUAGAAGGCUGCUCCGACA | – | – | 0.12 µM | 0.295 µM |
| UGUCGGAGCAGAGGAUAUAUACAUGAGGAUCACCCAUGUAAAUGAAUGAGCUGGAAACAGCAUGUAUAGAAGGCUGCUCCGACA | – | – | 0.118 µM | 0.298 µM |
| UGUCGGAGCAGAGGAUAUUACAUGAGGAUCACCCAUGUAUGAACCAAAAGCUGGAAACAGCAAUGUAAGAAGGCUGCUCCGACA | – | – | 0.0118 µM | 0.123 µM |
| UGUCGGAGCAGAGGAUAUUACAUGAGGAUCACCCAUGUAUGAACCAAUAACUGGAAACAGCAAUGUAAGAAGGCUGCUCCGACA | – | – | 0.0076 µM | 0.0425 µM |
| UGUCGGAGCAGAGGAUAUUACAUGAGGAUCACCCAUGUAUGAACCAAUAGCUGGAAACACCAAUGUAAGAAGGCUGCUCCGACA | – | – | 0.0198 µM | 0.146 µM |
| UGUCGGAGCAGAGGAUAUUACAUGAGGAUCACCCAUGUAUGAACCAAUAGCUGGAAACAGCAAGGUAAGAAGGCUGCUCCGACA | – | – | 0.00524 µM | 0.00998 µM |
| UGUCGGAGCAGAGGAUAUUACAUGAGGAUCACCCAUGUAUGAACCAAUAGCUGGAAACAGCAAUCUAAGAAGGCUGCUCCGACA | – | – | 0.00447 µM | 0.00434 µM |
| UGUCGGAGCAGAGGAUAUUACAUGAGGAUCACCCAUGUAUGAACCAAUAGCUGGAAACAGCAAUGUAAGAAGGCUGCUCCGACG | – | – | 0.0129 µM | 0.157 µM |
| UGUCGGAGCAGAGGAUAUUACAUGAGGAUCACCCAUGUAUGAACCAAUAGCUGGAAACAGCAAUGUCAGAAGGCUGCUCCGACA | – | – | 0.005 µM | 0.00506 µM |
| UGUCGGAGCAGAGGAUAUUACAUGAGGAUCACCCAUGUAUGAACCAAUAGCUGGAAACAGCAAUUUAAGAAGGCUGCUCCGACA | – | – | 0.00528 µM | 0.00496 µM |
| UGUCGGAGCAGAGGAUAUUACAUGAGGAUCACCCAUGUAUGAACCAAUAGCUGGAAACGGCAAUGUAAGAAGGCUGCUCCGACA | – | – | 0.0131 µM | 0.171 µM |
| UGUCGGAGCAGAGGAUAUUACAUGAGGAUCACCCAUGUAUGAACCAAUAGCUGGAACCAGCAAUGUAAGAAGGCUGCUCCGACA | – | – | 0.0142 µM | 0.16 µM |
| UGUCGGAGCAGAGGAUAUUACAUGAGGAUCACCCAUGUAUGAACCAAUAGCUGGAAGCAGCAAUGUAAGAAGGCUGCUCCGACA | – | – | 0.0122 µM | 0.137 µM |
| UGUCGGAGCAGAGGAUAUUACAUGAGGAUCACCCAUGUAUUAAAUGGAAGCUGGAAACAGCAAUGUAAGAAGGCUGCUCCGACA | – | – | 0.0592 µM | 0.311 µM |
| UGUCGUAGCAGAGGAUAUUACAUGAGGAUCACCCAUGUAUGAACCAAUAGCUGGAAACAGCAAUGUAAGAAGGCUGCUCCGACA | – | – | 0.0132 µM | 0.158 µM |
| UGUCUAUUUGAAGGAUAUCUAAGCAUAAACCGUAGAGAAGGUCAAUUAUACAUGAGGAUCACCCAUGUUGAGAUUGAUGGGUUU | – | – | 0.0169 µM | 0.0178 µM |
| UGUGCACUAGGAUAUGCGUAAGCUGAUACGUCAGCAGGUCUACAUGAGGAUCACCCAUGUAGAAGGAGUGUACU | – | – | 0.0171 µM | 0.0169 µM |
| UGUGCGUAUGUGAGGAUAUGCUGGUCCUUGGCUCGGCAGAAGGCACAUGAGGAUCACCCAUGUGGUGUCGUACC | – | – | 0.0386 µM | 0.189 µM |
| UGUGCGUUGAUCUUCGAUCGGUGUACAUGAGGAUCACCCAUGUAGGAUAUUCUAAGACGCAGAUAGGAGAAGGACAUUGGUUUU | – | – | 0.0229 µM | 0.0641 µM |
| UGUGCUGAAGGAUAUGCGUAAUGGCCGUGAGGCCUAGAUCUACAUGAGGAUCACCCAUGUAGAAGGUCAGUACU | – | – | 0.0174 µM | 0.0189 µM |
| UGUGGGAGUCAGAAGGAGUAUUCUACAUGAGGAUCACCCAUGUCUGGUGCUAGGAUAUGGGUCUGGGCGGACUAAGGUCUCGUA | 0.444 µM | 0.243 µM | – | – |
| UGUGUUAUCGGAGGAUAUCGAUAUCAAACAUGAGGAUCACCCAUGUUGAGGAUCACCCAUGUCCACGAGAAGGCCGGCGUACUC | 0.0238 µM | 0.0241 µM | – | – |
| UGUUAGUAGACAGGAUAUUGAAUGUUAAGUAUUAACAUGAGGAUCACCCAUGUAUUUGAUUGGUACAAGAAGGGUCAUGUUUGU | 0.265 µM | 0.606 µM | – | – |
| UGUUAUUAGACAGGAUAUUGAAUGUUAAGUAUUAACAUGAGGAUCACCCAUGUAUUUGAUUGGUACAAGAAGGGUCAUGUUCCU | 0.431 µM | 0.649 µM | – | – |
| UGUUCAUCAUCAGGAUAUUAACGUGGGCUACUUUAAGAAGGGAUAGUGGGAGAGGAUGUGAAACAUGAGGAUCACCCAUGUUGU | 0.0134 µM | 0.0103 µM | – | – |

| Sequence | apparent Kd [1] | apparent Kd [2] | apparent Kd [3] | apparent Kd [4] |
| --- | --- | --- | --- | --- |
| UGUUGUAUUACAGGAUAUCUAGUAUUUUUAAUUAGAGAAGGGUAUUCACAUGAGGAUCACCCAUGUAUAUACGAGGAAGUUGUG | 0.0433 µM | 0.0431 µM | – | – |
| UGUUGUAUUACAGGAUAUCUAGUAUUUUUAUUUAGAGAAGGGUAUUCACAUGAGGAUCACCCAUGUAUAUACGAGGAAGUUGUG | 0.0343 µM | 0.0388 µM | – | – |
| UGUUGUAUUACAGGAUAUCUAUUAUUAUUAUUUAGAGAAGGGUAUUCACAUGAGGAUCACCCAUGUAUAUACGAGGAAGUUGUG | 0.0437 µM | 0.0455 µM | – | – |
| UGUUGUAUUACAGGAUAUCUAUUAUUUUUAAUUAGAGAAGGGUAUUCACAUGAGGAUCACCCAUGUAUAUACGAGGAAGUUGUG | 0.0352 µM | 0.0358 µM | – | – |
| UGUUGUAUUACAGGAUAUCUAUUAUUUUUUUUUAGAGAAGGGUAUUCACAUGAGGAUCACCCAUGUAUAUACGAGGAAGUUGUG | 0.0598 µM | 0.062 µM | – | – |
| UGUUGUUCAGGAUAUGGUGUGUUAUACAUGAGGAUCACCCAUGUGGGUCCUGGUUUGGCGUCAGAAGGGAAUGUUG | – | – | 0.539 µM | 0.396 µM |
| UGUUUCUUGUAAGGAUAUACUAGCGAUAAGCUAGUAGAAGGUACUGUCUUUUGUAUCUCAUAUUUACAUGAGGAUCACCCAUGU | 0.00941 µM | 0.00807 µM | – | – |
| UGUUUUUUGGGAGGAUAUGUAAAUUUAAACAUGAGGAUCACCCAUGUGGAUCACCCAUGUAGAUAAUAGAAGGCCCUUUUUUUU | – | – | 0.0553 µM | 0.0365 µM |
| UUAAAUCAUGUAGGAUAUGCAUGGCGAAGCUACGCAGAAGGACAUGAGGAUCACCCAUGUUAUAGCUUCCAAGUUAGGAGGCAA | – | – | 0.0857 µM | 0.191 µM |
| UUAACUCAUGUAGGAUAUGCAUGGCGAAGCUACGCAGAAGGACAUGAGGAUCACCCAUGUUCUAGCGUCUGGAAACAGAUGCAA | – | – | 0.0679 µM | 0.359 µM |
| UUAAUAAUACAAGGAUAUCUAUUGUUCUUAAGACAUACAUGAGGAUCACCCAUGUUAAUAUAUAUAGAGAAGGUGUAUUUUCAG | 0.0272 µM | 0.02 µM | – | – |
| UUAAUAGUAGGAUAUACAUGAGGAUCACCCAUGUAGCAACUACAUUAAGGAACCUGAUGUAGAAGGACUCCCAG | – | – | 0.0134 µM | 0.0152 µM |
| UUAAUGAUGUAAGGAUAUACAUGAGGAUUUCUCGUAGAAGGUACAAGACAUGAGGAUCACCCAUGUGUCGCUCCGUAGAGCGUA | 0.288 µM | 0.302 µM | – | – |
| UUAAUGUGAGGAUAUCAGGUGUGAUAGAGUAAUGGUAAAUCUGAGAAGGCACAUGAGGAUCACCCAUGUUCUUC | – | – | 0.023 µM | 0.0338 µM |
| UUAAUUAAUUAAUUAUACAUGAGGAUCACCCAUGUAAGUGAUCAGGAUAUCAGCUCGAUUAGAGCUGAGAAGGGAUCCAUGUAA | 0.109 µM | 0.0813 µM | – | – |
| UUAAUUAAUUAAUUGCAGUUACAUGAGGAUCACCCAUGUAUAUAGGAUAUCGUCAGGAAUACUGACGAGAAGGAUAUACUCUGC | – | – | 0.0216 µM | 0.0267 µM |
| UUAAUUAAUUAAUUGCAGUUUACAUGAGGAUCACCCAUGUAUAAGGAUAUGCAGUGGAAUACACUGCAGAAGGUAUACAUCUGC | – | – | 0.0195 µM | 0.0352 µM |
| UUAAUUAUGUAAGGAUAUACAUGAGGAUUUCUCGUAGAAGGUACAUUACAUGAGGAUCACCCAUGUGGGUGUCCGUAGACGCCA | 0.632 µM | 0.614 µM | – | – |
| UUACAGCAAGGAUAUACAUGAGGAUCACCCAUGUAUGCGUGUUCGAGAGAGGCCUACGGUAGAAGGUGCAUGUU | – | – | 0.0241 µM | 0.0224 µM |
| UUACUAUUGGAGAAGGGUCGAUCAUAUAGAAUGACAGGAUAUCCAACAUGAGGAUCACCCAUGUUUCACCCAUAUGAGGAUCAC | – | – | 0.102 µM | 0.031 µM |
| UUACUCAUGUAAGGAUAUGCAGCCGAUACGGCUGCAGAAGGUACUAAAAUACAUGAGGAUCACCCAUGUCUUUUUAAUUUAGAC | 0.14 µM | 0.0737 µM | – | – |
| UUACUCAUGUAAGGAUAUGCAGCCGUGUCGGCUGCAGAAGGUACUAUAAUACAUGAGGAUCACCCAUGUCUAUAAAAUAAAGAC | 0.048 µM | 0.0268 µM | – | – |
| UUACUCAUGUAAGGAUAUGCAGCCGUUUCGGCUGCAGAAGGUACUAUAAUACAUGAGGAUCACCCAUGUCUAUAAAAUAAAGGC | 0.0489 µM | 0.0502 µM | – | – |
| UUACUCAUGUAAGGAUAUGCAGCCGUUUCGGUUGCAGAAGGUACUAUAAUACAUGAGGAUCACCCAUGUCUUUUUAAUUUUUAC | 0.0679 µM | 0.0312 µM | – | – |
| UUAGAAAGGUUAGGAUAUUAAUUAUUGUAUAGUAUGAUCUACAUGAGGAUCACCCAUGUUAAAUAUAAGAAGGAACGUUAGAUU | – | – | 0.0571 µM | 0.0548 µM |
| UUAGAUAGGUCAGGAUAUCGAUUAUUGUAUAGUAUGAUUUACAUGAGGAUCACCCAUGUUAAAUACGAGAAGGGACGUUAGAUU | – | – | 0.0265 µM | 0.019 µM |
| UUAGAUUAUUGAGGAUAUGGUUAUUUUUAUUAACCAGAAGGCAAACUCAACAUGAGGAUCACCCAUGUAUAAAGGGUAUUAGUU | – | – | 0.0849 µM | 0.0827 µM |
